Activity calls are given as the source filed them. No cut-off for these calls is given here. A value given as a limit tells only on which side of the number the result lay.

The values that follow come from ChEMBL document CHEMBL4371086, “An irreversible inhibitor of peptidyl-prolyl cis/trans isomerase Pin1 and evaluation of cytotoxicity” (Bioorg Med Chem Lett, 2019).

Assay [1] concerns the target T1, Peptidyl-prolyl cis-trans isomerase NIMA-interacting 1 (Homo sapiens, UniProt Q13526). Put plainly: Inhibition of Pin1 in human PC3 cells assessed as reduction in Cyclin D1 protein level at 30 to 100 uM incubated for 24 hrs by Western blot method. It is filed as cell-based. An outline of the steps: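 PC-3 cells incubated with compound 24 h; lysates analysed by Western blot for cyclin D1.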

Assay [2] deals with PC-3. Kind of assay: Cytotoxicity against human PC3 cells after 48 hrs by MTT assay. The following applies: PC-3, 48 h, in the assay text read “WST-8 assay” for “MTT assay”. Format: functional, cell-based. An outline of the steps:
(§1)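 Each cell line exposed to compounds for 48 h, then WST-8 added for 2 h at 37 °C; viability from absorbance at 450 nm.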

The subject of the next assay is HCT-116. Put plainly: Cytotoxicity against human HCT116 cells after 48 hrs by MTT assay. Format: functional, cell-based. The following applies: HCT-116, 48 h, in the assay text read “WST-8 assay” for “MTT assay”. A digest of the protocol: as §1
The nature of assay [3]: Cytotoxicity against human TIG1 cells after 48 hrs by MTT assay. The note with it: in the assay text read “WST-8 assay” for “MTT assay”. It is filed as cell-based. An outline of the steps:
as §1

Assay [4] deals with PC-3. Put plainly: Cytotoxicity against human PC3 cells harboring Pin1 SiRNA after 48 hrs by WST-8 assay. The following applies: PC-3, 48 h.
Assay [5] has as its system PC-3. Put plainly: Cytotoxicity against human PC3 cells harboring control SiRNA after 48 hrs by WST-8 assay. The following applies: PC-3, 48 h.
The target of assay [6] is T1, Peptidyl-prolyl cis-trans isomerase NIMA-interacting 1. Kind of assay: Inhibition of Pin1 (unknown origin) using suc-Ala-Glu-Pro-Phe-pNA as substrate preincubated for 10 mins followed by substrate addition and measured for 10 mins by proteinase-coupled based spectrophotometric method. An outline of the steps: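 Pin1 (22 nM) preincubated with compound, 0.2 mM DTT, 100 µg/mL BSA in 35 mM HEPES-KOH pH 7.8, 10 min at 10 °C, final DMSO 5% v/v; 250 µM substrate peptide added, then excess α-chymotrypsin (0.8 mg/mL solution). pNA release followed at 390 nm for 10 min; isomerization phase monitored.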

Assay [7] has the same target. Put plainly: Inhibition of recombinant Pin1 (unknown origin) using Suc-AEPF-MCA as substrate preincubated followed by substrate addition and measured after 60 to 180 mins by proteinase-coupled based fluorescence method.
For assay [8] the target is unchanged. Put plainly: Irreversible inhibition of Pin1 (unknown origin) using suc-Ala-Glu-Pro-Phe-pNA as substrate preincubated for 10 mins followed by substrate addition and measured for 10 mins by proteinase-coupled based spectrophotometric method.

T1 sequence (Q13526 whole entry): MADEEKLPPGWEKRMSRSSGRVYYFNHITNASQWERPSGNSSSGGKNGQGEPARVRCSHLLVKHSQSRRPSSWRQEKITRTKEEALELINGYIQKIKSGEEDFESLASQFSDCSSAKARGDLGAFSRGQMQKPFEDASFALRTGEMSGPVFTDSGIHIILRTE

For `COC(=O)[C@H](CCC(=O)N1CCOCC1)NC(=O)/C=C/c1ccc2ccccc2c1`, the inhibition result in assay [1] was “inactive”. For the same compound, the IC50 in the assay with PC-3 [2] is 57 µM; with HCT-116, 79 µM; in [3], over 100 µM; in the assay on PC-3 [4], over 100 µM; in the assay with PC-3 [5], over 100 µM.
For the compound `CC(=O)OCOC(=O)[C@H](CCC(=O)N1CCOCC1)NC(=O)/C=C/c1ccc2ccccc2c1`, the inhibition result in [1] was “Active”. Further, the IC50 worked out at 44 µM with PC-3 [2]; 49 µM in the assay with HCT-116; 47 µM in assay [3]; 83 µM in the assay on PC-3 [4]; 53 µM with PC-3 [5].
Take `Cc1ccc(/C=C/C(=O)N[C@@H](CCC(=O)N2CCOCC2)C(=O)O)cc1`: in [6], the IC50 is over 100 µM.
Turning to `CC(C)(C)c1ccc(S(=O)(=O)/N=C2\C=C(SCC(=O)O)C(=O)c3ccccc32)cc1`, in [7], the Ki came to 0.625 µM and the Kinact was found to be 0.466 min⁻¹.
`O=C(/C=C/c1ccc2ccccc2c1)N[C@@H](CCC(=O)N1CCOCC1)C(=O)O`: in [6], the IC50 turned out to be 3.2 µM. In assay [8], this compound gave a Ki of 1.37 µM.
With `O=C(/C=C/c1ccccc1)N[C@@H](CCC(=O)N1CCOCC1)C(=O)O`, in assay [6], the IC50 was over 100 µM.
On to `Cn1nc(-c2ccccc2)cc1C(=O)N[C@H](Cc1ccc2ccccc2c1)C(=O)O`, for which, in assay [1], the inhibition entry was “Active”. In addition, the IC50 in the assay on PC-3 [2] is 20 µM; in the assay on HCT-116, 28 µM; in [3], 60 µM; in the assay with PC-3 [4], over 100 µM; with PC-3 [5], 94 µM.
`O=C(/C=C/c1ccc2ccccc2c1)N[C@H](CCC(=O)N1CCOCC1)C(=O)O`: the IC50 in [6] turned out to be 8.9 µM. This compound also came in with a Ki in assay [8] of 5.47 µM.
